In ChEMBL document CHEMBL2016530, “Synthesis and biological evaluation of pyrethroid insecticide-derivatives as a chemical inducer for Bdnf mRNA expression in neurons” (Bioorg Med Chem, 2012):
Calls of active or inactive are those of the source. No cut-off for these calls is given here.

Columns and labels:
Format in all cases: functional
Cortical neurone [1] = test: Increase in BDNF eIV-IX mRNA expression in rat cortical neurons at 10 uM after 3 hrs by RT-PCR analysis
Procedure, shortened: (§1)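 Primary cortical neurons from E17 Sprague–Dawley rat embryos, seeded at 2.5 × 10⁶ cells per polyethylenimine-coated 35 mm dish. Compound added for 3 h (time course 0–24 h at 10 µM). Total RNA extracted with acid guanidine phenol-chloroform and DNase I-treated, then reverse transcribed. Bdnf exon IV-IX mRNA measured by real-time PCR against plasmid standard curves and normalized to Gapdh. Reported as ratio to untreated control; n = 3–4.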

Cortical neurone [2] = test: Increase in BDNF eIV-IX mRNA expression in rat cortical neurons after 3 hrs by RT-PCR analysis; procedure, shortened: as §1
Cortical neurone [3] = test: Increase in BDNF eIV-IX mRNA expression in rat cortical neurons at 10 uM after 3 hrs by RT-PCR analysis in presence of VSSC antagonist TTX
Cortical neurone [4] = test: Increase in BDNF eIV-IX mRNA expression in rat cortical neurons at 10 uM after 3 hrs by RT-PCR analysis in presence of L-type voltage calcium channel blocker nicradipine
Cortical neurone [5] = test: Increase in BDNF eIV-IX mRNA expression in rat cortical neurons at 10 uM after 3 hrs by RT-PCR analysis in presence of ERK1/2 inhibitor U0126
Cortical neurone [6] = test: Increase in neurite crossings in rat cortical neurons at 10 uM after 6 hrs by Sholl analysis
Procedure, shortened: (§2)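 E17 rat cortical neurons transfected with a GFP expression vector by calcium phosphate at 4 days in culture. At day 6, treated for 6 h, then fixed in 4% formaldehyde/4% sucrose and immunostained for GFP and MAP2. Sholl analysis counted neurite intersections with concentric circles of 20–200 µm radius at 20 µm intervals around the cell body. Cells were not preselected; n = 3.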

Cortical neurone [7] = test: Increase in neurite length in rat cortical neurons at 10 uM after 6 hrs by anti-GFP and anti-MAP2-based fluorescence microscopy
Procedure, shortened: (§3)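 E17 rat cortical neurons GFP-transfected at 4 days in culture, drug-treated for 6 h at day 6, then fixed and stained with anti-GFP/anti-MAP2 and Alexa488/594 secondaries plus DAPI. Under fluorescence microscopy, all neurites arising from the cell body were traced within a 400 µm diameter and their total length measured; n = 3.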

Cortical neurone [8] = test: Increase in BDNF eIV-IX mRNA expression in rat cortical neurons at 10 uM by RT-PCR analysis; conditions: TDE = time-dependent effect; procedure, shortened: as §1
Cortical neurone [9] = test: Increase in BDNF eIV-IX mRNA expression in rat cortical neurons at 10 uM at 6 hrs by RT-PCR analysis; procedure, shortened: as §1
Cortical neurone [10] = test: Increase in BDNF eIV-IX mRNA expression in rat cortical neurons at 10 uM up to 24 hrs by RT-PCR analysis; procedure, shortened: as §1
Cortical neurone [11] = test: Increase in BDNF eIV-IX mRNA expression in rat cortical neurons at 10 uM after 3 hrs by RT-PCR analysis in presence of NMDA receptor antagonist APV
Cortical neurone [12] = test: Increase in BDNF eIV-IX mRNA expression in rat cortical neurons at 1 uM after 3 hrs by RT-PCR analysis; procedure, shortened: as §1
Cortical neurone [13] = test: Increase in neurite crossings in rat cortical neurons at 1 uM after 6 hrs by Sholl analysis; procedure, shortened: as §2
Cortical neurone [14] = test: Increase in neurite length in rat cortical neurons at 1 uM after 6 hrs by anti-GFP and anti-MAP2-based fluorescence microscopy; procedure, shortened: as §3

CC1(C)[C@H](C(=O)O[C@H](C#CBr)c2cccc(Oc3ccccc3)c2)[C@@H]1C=C(Br)Br
Activity (Cortical neurone [1]): Active
Activity (Cortical neurone [2]): Dose-dependent effect

CCC#C[C@@H](OC(=O)[C@@H]1[C@H](C=C(Br)Br)C1(C)C)c1cccc(Oc2ccccc2)c1
Activity (Cortical neurone [1]): Active

CC1(C)[C@H](C(=O)O[C@H](C#CCC(F)(F)F)c2cccc(Oc3ccccc3)c2)[C@@H]1C=C(Br)Br
Activity (Cortical neurone [1]): Active

C#C[C@@H](OC(=O)[C@@H]1[C@H](C=C(Br)Br)C1(C)C)c1cccc(Oc2ccccc2)c1
Activity (Cortical neurone [1]): Active
Activity (Cortical neurone [3]): inactive
Activity (Cortical neurone [4]): inactive
Activity (Cortical neurone [5]): inactive
Activity (Cortical neurone [6]): Active
Activity (Cortical neurone [7]): Active
Activity (Cortical neurone [8]): tde
Activity (Cortical neurone [9]): inactive
Activity (Cortical neurone [10]): Active
Activity (Cortical neurone [11]): Active

CC1(C)[C@H](C(=O)O[C@H](C#CI)c2cccc(Oc3ccccc3)c2)[C@@H]1C=C(Br)Br
Activity (Cortical neurone [1]): Active
Activity (Cortical neurone [2]): Dose-dependent effect

CC1(C)[C@H](C(=O)O[C@H](C#CCl)c2cccc(Oc3ccccc3)c2)[C@@H]1C=C(Br)Br
Activity (Cortical neurone [1]): Active
Activity (Cortical neurone [2]): Dose-dependent effect

CC1(C)[C@H](C(=O)O[C@H](C#N)c2cccc(Oc3ccccc3)c2)[C@@H]1C=C(Br)Br
Activity (Cortical neurone [12]): Active
Activity (Cortical neurone [1]): Active
Activity (Cortical neurone [13]): Active
Activity (Cortical neurone [14]): Active

CC#C[C@@H](OC(=O)[C@@H]1[C@H](C=C(Br)Br)C1(C)C)c1cccc(Oc2ccccc2)c1
Activity (Cortical neurone [1]): Active
